The source made the active and inactive calls. No cut-off for these calls is given here.

Test [1] is described as follows: (§1) Inhibition of Na/K-ATPase in porcine cerebral cortex. Type of test: tissue-based, Sus scrofa. In a few lines:
(§2)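 Coupled pyruvate kinase/lactate dehydrogenase assay using lyophilized porcine cerebral cortex Na/K-ATPase. The enzyme was preincubated at 37 °C for at least 30 min (or overnight at room temperature first, in some cases) with 10–14 inhibitor concentrations. Reactions were started with 5 mM ATP. NADH oxidation was followed at 340 nm for 5 min. IC50 came from the inhibition curves; relative potency is the IC50 divided by ouabain's IC50.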

Test [2] is filed under the species Sus scrofa. The experiment in a line: Inhibition of Na/K-ATPase in porcine cerebral cortex relative to ouabain. It is filed as tissue-based. In a few lines: as §2
Test [3] is filed under the species Sus scrofa. The test is described as §1. Type of test: tissue-based. In a few lines: as §2

As to `C[C@H]1O[C@@H](O[C@H]2CC[C@]3(C=O)[C@H]4CC[C@]5(C)[C@@H](C6=CC(=O)OC6)CC[C@]5(O)[C@@H]4CC[C@]3(O)C2)C[C@H](O)[C@@H]1O[C@@H]1OC[C@@H](O)[C@H](O)[C@H]1O`, the midpoint of inhibition in test [1], the IC50, lay at 160 nM. The same compound displayed an Activity in the test filed under Sus scrofa [2] of 0.341.
The like results for `C[C@]12CC[C@H]3[C@@H](CC[C@]4(O)C[C@@H](OC(=O)c5cccnc5)CC[C@]34C=O)[C@@]1(O)CC[C@@H]2C1=CC(=O)OC1` were, in that order, 443 nM and 0.944.
Compound `C[C@H]1CCC([C@@H](C)[C@H]2CC[C@@H]3[C@@H]2CC[C@H]2[C@H]3CC(=O)[C@H]3C[C@@H](O)CC[C@@]32C)=NC1` yielded an IC50 in test [1] of 143000 nM. In the test filed under Sus scrofa [2], this compound gave an Activity of 305.
Take `C[C@@H]1C[C@@H]2O[C@]3(C[C@@]4(C)[C@@H]5[C@@H](O)C[C@H]6C(C)(C)[C@@H](O[C@H]7OC[C@H](O)[C@@H](O)[C@@H]7O)CC[C@@]67C[C@@]57CC[C@]4(C)[C@@H]13)O[C@@H]2C(C)(C)O`: the result in the test filed under Sus scrofa [3] was inactive.
On the same count and under the same terms, next, `CC(=O)OCC(=O)[C@@]1(OC(C)=O)CC[C@H]2[C@@H]3CC[C@H]4C[C@H](OC(C)=O)CC[C@]4(C)[C@H]3CC[C@@]21C`: “inactive”.
Compound `CO[C@H]1[C@H](O)[C@H](O[C@H]2CC[C@@]3(C=O)[C@@H](CC[C@@H]4[C@H]3CC[C@]3(C)[C@@H](c5ccc(=O)oc5)CC[C@]43O)C2)O[C@@H](C)[C@@H]1O` yielded an IC50 in test [1] of 55.6 nM. In addition, the Activity in the test filed under Sus scrofa [2] is 0.118.
For the compound `CC1OC(O[C@H]2CC[C@]3(/C=N/CCc4ccc(O)cc4)[C@H]4CC[C@]5(C)[C@@H](C6=CC(=O)OC6)CC[C@]5(O)[C@@H]4CC[C@]3(O)C2)CC(O)C1O` (some centres not stated), the IC50 in test [1] was 2640 nM. The same compound gave an Activity in the test filed under Sus scrofa [2] of 4.92.
Turning to `C[C@]12CC[C@@H](O)C[C@@H]1[C@@H](O)C[C@H]1[C@H]2CC[C@]2(C)[C@@H]([C@@]3(C)CO3)CC[C@]12C`, the result in the test filed under Sus scrofa [3] was inactive.
`C[C@]12CC[C@H]3[C@@H](CC[C@]4(O)C[C@@H](O)CC[C@]34/C=N/C34CC5CC(CC(C5)C3)C4)[C@@]1(O)CC[C@@H]2C1=CC(=O)OC1` returned an IC50 in test [1] of 313 nM. In the test listed under Sus scrofa [2], this compound had an Activity of 0.668.
As for `CC(C)(O)[C@H]1CC[C@@](C)([C@H]2[C@@H](O)C[C@@]3(C)[C@@H]4C[C@H](O)C5C(C)(C)[C@@H](O[C@@H]6O[C@H](CO)[C@@H](O)[C@H](O)[C@H]6O)CC[C@@]56C[C@@]46CC[C@]23C)O1` (some centres not stated), the outcome in the test filed under Sus scrofa [3] was inactive.
For `C[C@H]1O[C@@H](O[C@H]2CC[C@]3(C=O)[C@H]4CC[C@]5(C)[C@@H](C6=CC(=O)OC6)CC[C@]5(O)[C@@H]4CC[C@]3(O)C2)C[C@H]2OC(C)(C)O[C@@H]12`, half-maximal inhibition in test [1] (IC50) was put at 14.6 nM. In addition, the Activity in the test filed under Sus scrofa [2] is 0.031.
The like results for `C[C@]12CC[C@H]3[C@@H](CC[C@]4(O)C[C@@H](O)CC[C@]34/C=N/Nc3ccccc3)[C@@]1(O)CC[C@@H]2C1=CC(=O)OC1` were, in that order, 4230 nM and 7.89.
The compound `C[C@H]1O[C@@H](O[C@H]2CC[C@]3(C=O)[C@H]4CC[C@]5(C)[C@@H](C6=COC(=O)C6)CC[C@]5(O)[C@@H]4CC[C@]3(O)C2)C[C@@H]2OC3(CCCCC3)O[C@@H]21` yielded an IC50 in test [1] of 409 nM. Further, the Activity in the test listed under Sus scrofa [2] came out at 0.872.

The term IC50 denotes the point on the concentration scale where inhibition reaches its midpoint. Higher therefore signals lower potency.
